# Reference: ChEMBL document CHEMBL3091449, “Synthesis and antimicrobial profile of N-substituted imidazolium oximes and their monoquaternary salts against multidrug resistant bacteria” (2013)
# How the values were obtained:
# Assay type in all cases: functional
# Talaromyces funiculosus [1] = experiment: Antifungal activity against Penicillium funiculosum FNSST 3724 assessed as diameter of zone of inhibition at 10 ug/disc after 72 hrs by disc diffusion method; conditions: FNSST 3724, 72 h, read-out: DIZ
# Summary of the method: (§1)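 The positive control was amphotericin B 10 µg discs on Sabouraud dextrose agar spread with 100 µL of a 10^4 cfu/mL fungal suspension. Plates were kept at 30 °C for 48 h (yeast) or 72 h (molds). Inhibition zone was measured including the 6 mm disc, in triplicate, mean ± SE.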
# Aspergillus fumigatus [2] = experiment: Antifungal activity against Aspergillus fumigatus FNSST 3833 assessed as diameter of zone of inhibition at 10 ug/disc after 72 hrs by disc diffusion method; conditions: FNSST 3833, 72 h, read-out: DIZ; summary of the method: as §1
# Candida albicans [3] = experiment: Antifungal activity against Candida albicans ATCC 10231 assessed as diameter of zone of inhibition at 10 ug/disc after 48 hrs by disc diffusion method; conditions: ATCC 10231, 48 h, read-out: DIZ; summary of the method: as §1
# Acinetobacter baumannii [4] = experiment: Antibacterial activity against SIM-1 expressing Acinetobacter baumannii isolate 170 after 18 to 24 hrs by two-fold broth microdilution assay
# Summary of the method: (§2)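 CLSI two-fold broth microdilution. Compounds dissolved in DMSO, 10 mg/mL stock, serially diluted to 400–0.09 µg/mL in Mueller Hinton broth. Wells inoculated with 10^6 CFU/mL bacteria and incubated 18–24 h at 37 °C. 0.2 mg/mL INT added for 30 min. MIC taken as the lowest concentration with no visible growth or pink colour. Triplicate.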
# Talaromyces funiculosus [5] = experiment: Antifungal activity against Penicillium funiculosum FNSST 3724 assessed as diameter of zone of inhibition at 250 ug/disc after 72 hrs by disc diffusion method; conditions: FNSST 3724, 72 h, read-out: DIZ
# Summary of the method: (§3)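 Fungi were grown overnight at 30 °C in Sabouraud dextrose broth to 10^4 cfu/mL, and 100 µL was spread on Sabouraud dextrose agar. 6 mm discs carried 250 µg (25 µL of a 10 mg/mL stock in 96% ethanol), with ethanol as the negative control. Incubation was at 30 °C for 48 h (yeast) or 72 h (molds). Zone diameter was read including the disc, in triplicate, mean ± SE.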
# Candida albicans [6] = experiment: Antifungal activity against Candida albicans ATCC 10231 assessed as diameter of zone of inhibition at 250 ug/disc after 48 hrs by disc diffusion method; conditions: ATCC 10231, 48 h, read-out: DIZ; summary of the method: as §3
# Enterobacter cloacae [7] = experiment: Antibacterial activity against TEM-1/CTX-M-15 expressing Enterobacter cloacae isolate 62 after 18 to 24 hrs by two-fold broth microdilution assay
# Aeromonas hydrophila [8] = experiment: Ratio of gentamicin MIC to compound MIC for Aeromonas hydrophila FNSST 014
# Aeromonas hydrophila [9] = experiment: Antibacterial activity against Aeromonas hydrophila FNSST 014 after 18 to 24 hrs by two-fold broth microdilution assay
# Summary of the method: (§4)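 CLSI two-fold broth microdilution was used. Compounds were dissolved in DMSO, brought to 10 mg/mL in medium, then serially diluted in Mueller Hinton broth over 400–0.09 µg/mL. Overnight MHB cultures were diluted to 10^6 CFU/mL, and 10 µL was added per well. Plates were incubated 18–24 h at 37 °C, then 0.2 mg/mL INT was added for 30 min at 37 °C. MIC was the lowest concentration with no visible growth or pink colour, triplicate.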
# Acinetobacter baumannii [10] = experiment: Ratio of imipenem MIC to compound MIC for Acinetobacter baumannii isolate 170
# Bacillus cereus [11] = experiment: Antibacterial activity against Bacillus cereus ATCC 11778 after 18 to 24 hrs by two-fold broth microdilution assay; summary of the method: as §4
# Bacillus cereus [12] = experiment: Antibacterial activity against Bacillus cereus ATCC 11778 assessed as diameter of zone of inhibition at 250 ug/disc after 24 hrs by disc diffusion method; conditions: ATCC 11778, 24 h, read-out: DIZ
# Summary of the method: (§5)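 Bacteria were grown overnight at 37 °C in TSB to about 10^6 cfu/mL, and 100 µL was spread on Mueller Hinton agar. Sterile 6 mm discs were each loaded with 25 µL of a 10 mg/mL stock in 96% ethanol, giving 250 µg/disc. Ethanol served as the negative control. Plates were incubated 24 h at 37 °C. Inhibition zone diameter was measured including the disc, in triplicate, as mean ± SE.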
# Escherichia coli [13] = experiment: Antibacterial activity against Escherichia coli FNSST 982 assessed as diameter of zone of inhibition at 250 ug/disc after 24 hrs by disc diffusion method; conditions: FNSST 982, 24 h, read-out: DIZ; summary of the method: as §5
# Staphylococcus aureus [14] = experiment: Antibacterial activity against Staphylococcus aureus ATCC 25923 after 18 to 24 hrs by two-fold broth microdilution assay; summary of the method: as §4
# Aeromonas hydrophila [15] = experiment: Antibacterial activity against TEM-1/SHV-12 expressing Aeromonas hydrophila isolate 268 after 18 to 24 hrs by two-fold broth microdilution assay; summary of the method: as §4
# Pseudomonas aeruginosa [16] = experiment: Ratio of gentamicin MIC to compound MIC for Pseudomonas aeruginosa FNSST 982
# Escherichia coli [17] = experiment: Ratio of gentamicin MIC to compound MIC for Escherichia coli FNSST 982
# Aspergillus fumigatus [18] = experiment: Antifungal activity against Aspergillus fumigatus FNSST 3833 assessed as diameter of zone of inhibition at 250 ug/disc after 72 hrs by disc diffusion method; conditions: FNSST 3833, 72 h, read-out: DIZ; summary of the method: as §3
# Klebsiella pneumoniae [19] = experiment: Antibacterial activity against Klebsiella pneumoniae FNSST 011 assessed as diameter of zone of inhibition at 250 ug/disc after 24 hrs by disc diffusion method; conditions: FNSST 011, 24 h, read-out: DIZ; summary of the method: as §5
# Clostridium perfringens [20] = experiment: Antibacterial activity against Clostridium perfringens FNSST 4999 assessed as diameter of zone of inhibition at 250 ug/disc after 24 hrs by disc diffusion method; conditions: FNSST 4999, 24 h, read-out: DIZ
# Summary of the method: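 Disc diffusion per CLSI: 100 µL of 10^6 cfu/mL bacterial suspension spread on Mueller Hinton agar. 6 mm discs loaded with 25 µL of 10 mg/mL compound stock in 96% ethanol (250 µg/disc); ethanol as negative control. Incubated 24 h at 37 °C. Inhibition zone diameter measured in mm including the disc, triplicate, reported as mean ± SE.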
# Clostridium perfringens [21] = experiment: Antibacterial activity against Clostridium perfringens FNSST 4999 after 18 to 24 hrs by two-fold broth microdilution assay; summary of the method: as §2
# Enterobacter cloacae [22] = experiment: Antibacterial activity against TEM-1/SHV-12 expressing Enterobacter cloacae isolate 306 after 18 to 24 hrs by two-fold broth microdilution assay
# Staphylococcus aureus [23] = experiment: Antibacterial activity against Staphylococcus aureus ATCC 25923 assessed as diameter of zone of inhibition at 250 ug/disc after 24 hrs by disc diffusion method; conditions: ATCC 25923, 24 h, read-out: DIZ; summary of the method: as §5
# Pseudomonas aeruginosa [24] = experiment: Ratio of meropenem MIC to compound MIC for Pseudomonas aeruginosa isolate 197
# Aeromonas caviae [25] = experiment: Antibacterial activity against […] expressing Aeromonas caviae isolate 258 after 18 to 24 hrs by two-fold broth microdilution assay; summary of the method: as §4
# Aeromonas hydrophila [26] = experiment: Antibacterial activity against Aeromonas hydrophila FNSST 014 assessed as diameter of zone of inhibition at 250 ug/disc after 24 hrs by disc diffusion method; conditions: FNSST 014, 24 h, read-out: DIZ; summary of the method: as §5
# Aeromonas caviae [27] = experiment: Antibacterial activity against TEM-1/CTX-M-15 expressing Aeromonas caviae isolate 260 after 18 to 24 hrs by two-fold broth microdilution assay; summary of the method: as §4
# Enterococcus faecalis [28] = experiment: Antibacterial activity against Enterococcus faecalis ATCC 29212 after 18 to 24 hrs by two-fold broth microdilution assay; summary of the method: as §4
# Klebsiella pneumoniae [29] = experiment: Antibacterial activity against TEM-1/SHV-12 expressing Klebsiella pneumoniae isolate 303 after 18 to 24 hrs by two-fold broth microdilution assay; summary of the method: as §4
# Pseudomonas aeruginosa [30] = experiment: Antibacterial activity against GIM-1 expressing Pseudomonas aeruginosa isolate 197 after 18 to 24 hrs by two-fold broth microdilution assay; summary of the method: as §4
# Escherichia coli [31] = experiment: Antibacterial activity against TEM-1/SHV-12 expressing Escherichia coli isolate 237 after 18 to 24 hrs by two-fold broth microdilution assay; summary of the method: as §2
# Kluyvera intermedia = experiment: Antibacterial activity against TEM-1/SHV-12/[…] expressing Enterobacter intermedius isolate 243 after 18 to 24 hrs by two-fold broth microdilution assay; summary of the method: as §4
# [32] = test system: Stenotrophomonas maltophilia; experiment: Antibacterial activity against […] expressing Stenotrophomonas maltophilia isolate 125 after 18 to 24 hrs by two-fold broth microdilution assay; summary of the method: as §4
# Enterobacter cloacae [33] = experiment: Antibacterial activity against CTX-15 expressing Enterobacter cloacae isolate 51 after 18 to 24 hrs by two-fold broth microdilution assay
# Pseudomonas aeruginosa [34] = experiment: Ratio of imipenem MIC to compound MIC for Pseudomonas aeruginosa isolate 197
# Klebsiella pneumoniae [35] = experiment: Antibacterial activity against Klebsiella pneumoniae FNSST 011 after 18 to 24 hrs by two-fold broth microdilution assay; summary of the method: as §4
# Escherichia coli [36] = experiment: Antibacterial activity against Escherichia coli FNSST 982 after 18 to 24 hrs by two-fold broth microdilution assay; summary of the method: as §4
# Acinetobacter baumannii [37] = experiment: Ratio of meropenem MIC to compound MIC for Acinetobacter baumannii isolate 170
# Escherichia coli [38] = experiment: Antibacterial activity against […] expressing Escherichia coli isolate 235 after 18 to 24 hrs by two-fold broth microdilution assay; summary of the method: as §2
# Escherichia coli [39] = experiment: Antibacterial activity against […] expressing Escherichia coli isolate 4024 after 18 to 24 hrs by two-fold broth microdilution assay; summary of the method: as §2
# Klebsiella pneumoniae [40] = experiment: Ratio of gentamicin MIC to compound MIC for Klebsiella pneumoniae FNSST 011
# Enterococcus faecalis [41] = experiment: Antibacterial activity against Enterococcus faecalis ATCC 29212 assessed as diameter of zone of inhibition at 250 ug/disc after 24 hrs by disc diffusion method; conditions: ATCC 29212, 24 h, read-out: DIZ; summary of the method: as §5
# Pseudomonas aeruginosa [42] = experiment: Antibacterial activity against Pseudomonas aeruginosa FNSST 982 assessed as diameter of zone of inhibition at 250 ug/disc after 24 hrs by disc diffusion method; conditions: FNSST 982, 24 h, read-out: DIZ; summary of the method: as §5
# Pseudomonas aeruginosa [43] = experiment: Antibacterial activity against Pseudomonas aeruginosa FNSST 982 after 18 to 24 hrs by two-fold broth microdilution assay; summary of the method: as §4
compound,measurement,setting,value
C[C@@H]1[C@H](O)[C@@H](C)/C=C/C=C/C=C/C=C/C=C/C=C/C=C/[C@H](O[C@@H]2O[C@H](C)[C@@H](O)[C@H](N)[C@@H]2O)C[C@@H]2O[C@](O)(C[C@@H](O)C[C@@H](O)[C@H](O)CC[C@@H](O)C[C@@H](O)CC(=O)O[C@H]1C)C[C@H](O)[C@H]2C(=O)O [AMPHOTERICIN B],zone of inhibition at 10 µg/disc,Talaromyces funiculosus [1],18.3 mm
same,zone of inhibition at 10 µg/disc,Aspergillus fumigatus [2],19.2 mm
same,zone of inhibition at 10 µg/disc,Candida albicans [3],21.6 mm
O/N=C/c1n(Cc2ccccc2)cc[n+]1-c1ccc(F)cc1.[Br-],MIC,Acinetobacter baumannii [4],0.78 µg/mL
same,zone of inhibition at 250 µg/disc,Talaromyces funiculosus [5],17.9 mm
same,zone of inhibition at 250 µg/disc,Candida albicans [6],21.9 mm
same,MIC,Enterobacter cloacae [7],6.25 µg/mL
same,Ratio,Aeromonas hydrophila [8],2.5
same,MIC,Aeromonas hydrophila [9],12.5 µg/mL
same,Ratio,Acinetobacter baumannii [10],20
same,MIC,Bacillus cereus [11],6.25 µg/mL
same,zone of inhibition at 250 µg/disc,Bacillus cereus [12],18.3 mm
same,zone of inhibition at 250 µg/disc,Escherichia coli [13],15.3 mm
same,MIC,Staphylococcus aureus [14],6.25 µg/mL
same,MIC,Aeromonas hydrophila [15],12.5 µg/mL
same,Ratio,Pseudomonas aeruginosa [16],2.5
same,Ratio,Escherichia coli [17],2.5
same,zone of inhibition at 250 µg/disc,Aspergillus fumigatus [18],19.4 mm
same,zone of inhibition at 250 µg/disc,Klebsiella pneumoniae [19],14.7 mm
same,zone of inhibition at 250 µg/disc,Clostridium perfringens [20],11.4 mm
same,MIC,Clostridium perfringens [21],25 µg/mL
same,MIC,Enterobacter cloacae [22],6.25 µg/mL
same,zone of inhibition at 250 µg/disc,Staphylococcus aureus [23],19.9 mm
same,Ratio,Pseudomonas aeruginosa [24],20
same,MIC,Aeromonas caviae [25],12.5 µg/mL
same,zone of inhibition at 250 µg/disc,Aeromonas hydrophila [26],16.5 mm
same,MIC,Aeromonas caviae [27],12.5 µg/mL
same,MIC,Enterococcus faecalis [28],6.25 µg/mL
same,MIC,Klebsiella pneumoniae [29],12.5 µg/mL
same,MIC,Pseudomonas aeruginosa [30],0.39 µg/mL
same,MIC,Escherichia coli [31],3.12 µg/mL
same,MIC,Kluyvera intermedia,6.25 µg/mL
same,MIC,[32],12.5 µg/mL
same,MIC,Enterobacter cloacae [33],6.25 µg/mL
same,Ratio,Pseudomonas aeruginosa [34],20
same,MIC,Klebsiella pneumoniae [35],1.56 µg/mL
same,MIC,Escherichia coli [36],12.5 µg/mL
same,Ratio,Acinetobacter baumannii [37],20
same,MIC,Escherichia coli [38],6.25 µg/mL
same,MIC,Escherichia coli [39],1.56 µg/mL
same,Ratio,Klebsiella pneumoniae [40],2.5
same,zone of inhibition at 250 µg/disc,Enterococcus faecalis [41],19.6 mm
same,zone of inhibition at 250 µg/disc,Pseudomonas aeruginosa [42],15.9 mm
same,MIC,Pseudomonas aeruginosa [43],25 µg/mL
